From ChEMBL document CHEMBL3525986, “Nicotinamide N-oxidation by CYP2E1 in human liver microsomes” (Drug Metab Dispos, 2013)

Columns and labels:
Assay type in all cases: ADME
[1] = target: T1, Cytochrome P450 2E1 (Homo sapiens, UniProt P05181); assay: Drug metabolism in human liver microsomes assessed as CYP2E1-mediated nicotinamide N-oxide formation at 3 mM after 30 mins by HPLC analysis; details: 0.5 h, 3000 µM
Method in brief: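 Pooled human liver microsomes at 1 mg/ml in 0.1 M NaH2PO4, pH 7.4, with 1mM NADPH were preincubated 2 min at 37°C. NAM was added at varied concentrations and run 30 min, then stopped with ice-cold methanol. N-oxide was measured by HILIC HPLC with UV at 254 nm against a standard curve. Km and Vmax came from a Michaelis-Menten nonlinear fit. Triplicates.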

[2] = target: T1, Cytochrome P450 2E1; assay: Drug metabolism in human liver microsomes assessed as CYP2E1-mediated nicotinamide N-oxide formation preincubated for 5 mins at 45 degC after 30 mins by HPLC analysis in absence of NADPH; details: 0.5 h
Method in brief: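 Before assay, HLM were heated 5 min at 45°C with or without NADPH. Incubation then ran with 2 mM NAM for 30 min in pH 7.4 phosphate buffer. NAM N-oxide was quantified by HILIC HPLC (UV 254 nm) from a standard curve. Triplicate determinations, t-test.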

[3] = target: T2, Flavin-containing monooxygenase 3 (Homo sapiens, UniProt P31513); assay: Drug metabolism in insect microsomes assessed as FMO3 (unknown origin)-mediated nicotinamide N-oxide formation after 30 mins by HPLC analysis; details: 0.5 h
T2 sequence (P31513 whole entry): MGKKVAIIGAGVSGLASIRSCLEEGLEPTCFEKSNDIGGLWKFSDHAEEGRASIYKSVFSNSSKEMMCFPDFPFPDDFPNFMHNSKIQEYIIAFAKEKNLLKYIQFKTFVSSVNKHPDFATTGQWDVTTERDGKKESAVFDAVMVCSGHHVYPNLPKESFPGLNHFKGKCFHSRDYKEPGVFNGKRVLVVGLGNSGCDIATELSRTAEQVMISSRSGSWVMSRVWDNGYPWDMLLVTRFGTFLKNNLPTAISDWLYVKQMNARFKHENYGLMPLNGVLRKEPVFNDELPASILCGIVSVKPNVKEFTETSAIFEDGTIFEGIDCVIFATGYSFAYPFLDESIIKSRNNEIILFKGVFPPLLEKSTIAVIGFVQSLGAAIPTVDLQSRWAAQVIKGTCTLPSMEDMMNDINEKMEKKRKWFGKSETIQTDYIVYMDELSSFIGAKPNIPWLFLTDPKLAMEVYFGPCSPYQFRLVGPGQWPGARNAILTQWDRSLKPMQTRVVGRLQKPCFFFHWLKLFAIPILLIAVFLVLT

[4] = target: T1, Cytochrome P450 2E1; assay: Drug metabolism in human liver microsomes assessed as diethyldithiocarbamate-mediated reduction of CYP2E1-mediated nicotinamide N-oxide formation at 2 mM by HPLC analysis relative to control; details: 2000 µM
Method in brief: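 Microsomes (1 mg/ml HLM, 1mM NADPH, pH 7.4) were preincubated 30 min with 100 μM diethyldithiocarbamate (final 0.1% methanol). Then 2 mM NAM was added for 30 min at 37°C. N-oxide was quantified by HILIC HPLC at 254 nm versus control. Triplicate means, t-test.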

[5] = target: T3, Cytochrome P450 2A6 (Homo sapiens, UniProt P11509); assay: Drug metabolism in human liver microsomes assessed as CYP2A6-mediated nicotinamide N-oxide formation by HPLC analysis
T3 sequence (P11509 whole entry): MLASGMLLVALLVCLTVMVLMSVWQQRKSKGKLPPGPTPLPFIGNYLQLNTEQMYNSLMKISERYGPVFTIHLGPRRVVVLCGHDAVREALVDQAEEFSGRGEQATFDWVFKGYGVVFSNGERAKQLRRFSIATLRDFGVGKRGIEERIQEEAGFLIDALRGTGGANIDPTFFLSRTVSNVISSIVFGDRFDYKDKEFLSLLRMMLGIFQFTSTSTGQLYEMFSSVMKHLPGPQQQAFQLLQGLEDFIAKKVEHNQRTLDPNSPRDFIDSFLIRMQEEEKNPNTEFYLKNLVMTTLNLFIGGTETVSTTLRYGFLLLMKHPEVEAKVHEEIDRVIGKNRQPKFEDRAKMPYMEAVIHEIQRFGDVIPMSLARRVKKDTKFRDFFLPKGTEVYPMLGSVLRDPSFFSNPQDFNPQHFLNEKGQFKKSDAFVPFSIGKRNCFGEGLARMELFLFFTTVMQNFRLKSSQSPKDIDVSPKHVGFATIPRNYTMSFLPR

[6] = target: T4, Cytochrome P450 2B6 (Homo sapiens, UniProt P20813); assay: Drug metabolism in human liver microsomes assessed as CYP2B6-mediated nicotinamide N-oxide formation by HPLC analysis
T4 sequence (P20813 whole entry): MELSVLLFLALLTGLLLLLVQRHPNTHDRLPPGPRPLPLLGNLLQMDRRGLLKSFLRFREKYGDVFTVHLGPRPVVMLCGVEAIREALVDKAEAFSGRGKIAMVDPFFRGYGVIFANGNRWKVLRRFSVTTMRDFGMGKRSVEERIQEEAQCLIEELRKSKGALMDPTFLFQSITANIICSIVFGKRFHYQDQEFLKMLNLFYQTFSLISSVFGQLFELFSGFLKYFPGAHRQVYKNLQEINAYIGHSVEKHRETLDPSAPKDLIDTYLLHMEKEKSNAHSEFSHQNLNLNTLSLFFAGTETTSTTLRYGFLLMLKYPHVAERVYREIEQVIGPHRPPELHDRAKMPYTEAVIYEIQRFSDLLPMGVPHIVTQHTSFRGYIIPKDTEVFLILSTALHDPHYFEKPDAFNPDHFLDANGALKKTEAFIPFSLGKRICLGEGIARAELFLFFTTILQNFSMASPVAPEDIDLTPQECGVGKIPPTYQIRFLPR

[7] = target: T1, Cytochrome P450 2E1; assay: Drug metabolism in human liver microsomes assessed as chlorzoxazone-mediated reduction of CYP2E1-mediated nicotinamide N-oxide formation at 2 mM by HPLC analysis relative to control; details: 2000 µM
Method in brief: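 Human liver microsomes (1 mg/ml, 1mM NADPH, pH 7.4) were incubated with 2 mM NAM plus 100 μM chlorzoxazone (final 1% acetonitrile) for 30 min at 37°C. Methanol quench, then HILIC HPLC, UV 254 nm. Compared against solvent control; triplicates, t-test.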

[8] = target: T1, Cytochrome P450 2E1; assay: Drug metabolism in human liver microsomes assessed as antibody-mediated reduction in CYP2E1-mediated nicotinamide N-oxide formation at 2 mM by HPLC analysis relative to control; design: scale not given: the % may be the effect or the level left; details: 2000 µM
Method in brief: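 HLM (1 mg/ml, pH 7.4 phosphate, 1mM NADPH) were preincubated 5 min at 37°C with 15 microgram anti-CYP2E1 or control mouse antibody. Control antibody was dialysed against Tris to remove azide. Then 2 mM NAM was added for 30 min. HPLC-UV 254 nm quantitation was expressed against the control antibody. Triplicates.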

[9] = target: T1, Cytochrome P450 2E1; assay: Drug metabolism in insect microsomes assessed as CYP2E1 (unknown origin)-mediated nicotinamide N-oxide formation after 30 mins by HPLC analysis; details: 0.5 h
Method in brief: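 Insect cell microsomes overexpressing CYP2E1 were diluted 4-fold with control insect microsomes. Otherwise run as for HLM: pH 7.4 phosphate, 1mM NADPH, 37°C, 30 min, across a range of NAM concentrations. Methanol stop, HILIC HPLC with UV at 254 nm. Triplicates.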

T1 sequence (P05181 whole entry): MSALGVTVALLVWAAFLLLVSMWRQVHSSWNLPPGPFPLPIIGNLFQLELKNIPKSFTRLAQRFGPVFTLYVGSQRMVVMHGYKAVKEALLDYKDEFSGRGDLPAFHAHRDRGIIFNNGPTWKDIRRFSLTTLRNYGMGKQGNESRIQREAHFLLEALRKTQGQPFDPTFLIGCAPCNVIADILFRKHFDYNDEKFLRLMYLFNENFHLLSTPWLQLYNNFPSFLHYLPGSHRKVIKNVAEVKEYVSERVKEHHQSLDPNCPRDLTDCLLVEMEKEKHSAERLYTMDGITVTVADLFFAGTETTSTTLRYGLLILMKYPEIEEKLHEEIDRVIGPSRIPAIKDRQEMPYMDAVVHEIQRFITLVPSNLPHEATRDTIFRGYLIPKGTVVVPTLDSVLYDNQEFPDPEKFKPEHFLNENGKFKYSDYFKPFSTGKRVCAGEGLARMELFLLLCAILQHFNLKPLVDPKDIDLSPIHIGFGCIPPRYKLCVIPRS

NC(=O)c1cccnc1 [NIACINAMIDE]
Drug metabolism [1]: metabolite_detected
Drug metabolism [2]: metabolite_detected
Drug metabolism [3]: metabolite_not_detected
fold change (FC) [4]: 8
Drug metabolism [5]: metabolite_not_detected
Drug metabolism [6]: metabolite_not_detected
fold change (FC) [7]: > 5
Activity [8]: < 8%
Drug metabolism [9]: Dose-dependent effect
